Reference: ChEMBL document CHEMBL1158063, “Awajanomycin, a Cytotoxic gamma-lactone-delta-lactam metabolite from marine-derived Acremonium sp. AWA16-1” (J Nat Prod, 2006)
≈ marks a conversion by molar mass, not a printed value. Calls of active or inactive are those of the source. No cut-off for these calls is given here.

What was measured:
[1] = test system: Leeuwenhoekiella marinoflava; experiment: Antimicrobial activity against Cytophaga marinoflava IFO 14170 at 50 ug/disk after 48 hrs by paper disk method; format: functional, organism-based
How it was run: (§1)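 Paper disk method on marine broth agar seeded with the marine strain. Each 6 mm disk was loaded with 50 µg sample, air-dried, and laid on the plate. Inhibition zone read after 48 h at 30 °C.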

[2] = test system: Candida albicans; experiment: Antimicrobial activity against sCandida albicans IFO 1060 at 50 ug/disk after 48 hrs by paper disk method; format: functional, organism-based
How it was run: (§2)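 Paper disk diffusion on nutrient broth agar plates seeded with the test strain. Sample loaded at 50 µg per 6 mm disk, air-dried, and placed on the agar surface. Growth-inhibition zone measured after 48 h incubation at 30 °C.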

[3] = test system: Staphylococcus aureus; experiment: Antimicrobial activity against Staphylococcus aureus IFO 12732 at 50 ug/disk after 48 hrs by paper disk method; format: functional, organism-based; how it was run: as §2
[4] = test system: Escherichia coli; experiment: Antimicrobial activity against Escherichia coli IFO 3301 at 50 ug/disk after 48 hrs by paper disk method; format: functional, organism-based; how it was run: as §2
[5] = test system: Bacillus subtilis; experiment: Antimicrobial activity against Bacillus subtilis IFO 3134 at 50 ug/disk after 48 hrs by paper disk method; format: functional, organism-based; how it was run: as §2
[6] = test system: Salinivibrio costicola; experiment: Antimicrobial activity against sSalinivibrio costicola ATCC 33508 at 50 ug/disk after 48 hrs by paper disk method; format: functional, organism-based; how it was run: as §1
[7] = test system: Alphaproteobacteria; experiment: Antimicrobial activity against Alphaproteobacteria MBIC3368 at 50 ug/disk after 48 hrs by paper disk method; format: functional, organism-based; how it was run: as §1
[8] = test system: A549; experiment: Cytotoxicity against human A549 cells after 72 hrs by alamar blue assay; format: functional, cell-based; conditions: A549, 72 h
How it was run: (§3)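 A549 lung adenocarcinoma cells in DMEM with 10% FBS were seeded at 8 × 10^3 cells/well and preincubated 14 h at 37 °C under 5% CO2. Serially diluted samples were then added for 72 h. Alamar Blue was added for a further 4 h, and viability was read as absorbance at 590 nm.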

[9] = test system: A549; experiment: Cytotoxicity against human A549 cells after 72 hrs up to 125 ug/mL by alamar blue assay; format: functional, cell-based; how it was run: as §3

CCCCCCCC(O)/C=C/[C@@H]1[C@H](O)[C@@H](C)NC(=O)[C@]1(O)CO (some centres undefined)
Activity [1]: inactive
Activity [2]: inactive
Activity [3]: inactive
Activity [4]: inactive
Activity [5]: inactive
Activity [6]: inactive
Activity [7]: inactive
IC50 [8]: 46.4 µg/mL (≈ 141 µM)

CCCCCCCC(O)/C=C/[C@@H]1[C@H](O)[C@@H](C)NC(=O)[C@]1(O)C(=O)O (some centres undefined)
Activity [1]: inactive
Activity [2]: inactive
Activity [3]: inactive
Activity [4]: inactive
Activity [5]: inactive
Activity [6]: inactive
Activity [7]: inactive
Activity [9]: inactive

CCCCCCCC(O)/C=C/[C@@H]1[C@@H]2OC(=O)[C@@]1(O)C(=O)N[C@@H]2C (some centres undefined) [AWAJANOMYCIN]
Activity [1]: inactive
Activity [2]: inactive
Activity [3]: inactive
Activity [4]: inactive
Activity [5]: inactive
Activity [6]: inactive
Activity [7]: inactive
IC50 [8]: 27.5 µg/mL (≈ 84.5 µM)
